Screening data: PubChem, several laboratories
This is a sample that favours compounds with a hit; in the whole collection about 5.8% have one here.
ROMK mod = modulators of human ROMK potassium channel | B-score at 10 µM | Tet-inducible ROMK, thallium flux fluorescence; actives lie on both sides | AID 1918 | P48048 | 130,000 tested, 2% active;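 active = signal ratio slope over the read window, or its plate-corrected B-score, at least 3 SD from the plate mean, either direction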;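 also: B-score of the F/F0 ratio slope over 7 to 12 s after thallium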
Target sequence (P48048 whole entry, looked up): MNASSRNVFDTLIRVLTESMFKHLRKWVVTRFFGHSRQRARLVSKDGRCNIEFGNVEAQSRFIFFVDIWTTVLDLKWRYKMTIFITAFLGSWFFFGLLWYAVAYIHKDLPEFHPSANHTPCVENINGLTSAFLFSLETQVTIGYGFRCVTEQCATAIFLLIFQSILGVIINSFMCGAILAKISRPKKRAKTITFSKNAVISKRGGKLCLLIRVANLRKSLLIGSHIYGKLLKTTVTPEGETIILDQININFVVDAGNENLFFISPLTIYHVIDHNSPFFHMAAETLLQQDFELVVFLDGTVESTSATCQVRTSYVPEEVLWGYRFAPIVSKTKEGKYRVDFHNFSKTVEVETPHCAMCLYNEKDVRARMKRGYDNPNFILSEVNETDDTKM
WT yeast gro inh = growth inhibition of WT yeast, mitochondrial fusion screen; mitochondrial fusion phenotypic screen, WT strain; inhibition, % at 10 µM; 190,000 tested, 2.1% active; AID 1362; in the data active = inhibition above about 58%; tested in S. cerevisiae
14-3-3 Bad PPI = disrupts binding of bovine 14-3-3 zeta to phospho-Bad peptide; TR-FRET 14-3-3zeta/Dy647-pBad peptide displacement, 1 h; P63103; AID 781; 220,000 tested, 0.71% active; inhibition, % at 21.7 µM;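 active = inhibition above about 70%, limit read from the data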;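 also: 0% = full 14-3-3 plus peptide FRET controls and 100% = background without 14-3-3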
Target sequence (P63103 whole entry, looked up): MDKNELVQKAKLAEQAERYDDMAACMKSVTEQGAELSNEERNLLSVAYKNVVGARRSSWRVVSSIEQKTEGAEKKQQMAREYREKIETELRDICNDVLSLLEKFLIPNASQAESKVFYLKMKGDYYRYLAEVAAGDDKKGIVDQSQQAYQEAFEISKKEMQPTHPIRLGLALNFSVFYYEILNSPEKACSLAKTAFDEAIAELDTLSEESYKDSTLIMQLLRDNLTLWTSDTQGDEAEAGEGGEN
RBBP9 inh = human RBBP9 hydrolase inhibition; O75884; recombinant RBBP9, FP-Rh probe fluorescence polarization; inhibition, % at 7.94 µM; 220,000 tested, 0.2% active; AID 1515;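 active = inhibition above the campaign mean of all tested compounds plus 3 SD, cut at about 14% in these data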;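 also: plate controls were DMSO wells with RBBP9 for no effect and wells lacking RBBP9 protein for full effect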
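Measured by: FP readout at 525/598 nm; material: recombinant human RBBP9; also added: Serine-hydrolase probe FP-Rh, 375 nM pre-mixing; medium: Tris buffer pH 8.0, NaCl, Pluronic; replication: one well per compound; doses: one concentration, 7.94 µM nominal, 0.794% DMSO; timing: preincubation 30 min plus labeling 45 min at 25 °C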
Cl transport mod = KCC2 (human) Cl- transport modulation. Q9H2X9. KCC2 cells, thallium flux FluoZin-2 fluorescence. B-score of Tl+ flux slope (higher = more flux/activation; lower = inhibition) at 10 µM. 190,000 tested, 2.2% active. AID 1456;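 active = thallium flux slope and its plate-corrected score both differing from the plate sample mean at a set confidence after two filtering rounds, in either direction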;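 also: slope of fluorescence scaled to starting intensity during 10 to 20 s after thallium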
NCF1 inh = p47phox (human) inhibition; p47phox/p22phox peptide binding, fluorescence polarization, 2 h; P14598; AID 1274; inhibition, % at 24.7 µM; 220,000 tested, 0.53% active;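 active = inhibition above about 30%, limit read from the data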;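 also: 0% = p47phox with labelled peptide and 100% = labelled peptide alone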
An asterisk follows results filed as active; i = inactive; nt = no result given; [ ] = another dose, or the depositor's remark.

SMILES	ROMK mod	WT yeast gro inh	14-3-3 Bad PPI	RBBP9 inh	Cl transport mod	NCF1 inh
Cc1c(/C=N/n2cnnc2)c2ccccc2n1C	nt	8	71*[fluorescence artefact?]	-2	nt	-5
CN1C=CC=C/C1=C1\SC(=S)N(c2ccccc2)C1=O	nt	66*	-3	-7	nt	-22
Nc1nc(CSc2ccc(Cl)cc2)nc(N2CCCCC2)n1	-2.4	74*	9	1	-0.054	7
Cc1ccn2cc(-c3ccc(NC(=O)c4ccco4)cc3)nc2c1	nt	19	0	-15	-0.76	-3
O=C(COC(=O)c1ccc2ncsc2c1)Nc1ncc(Cl)cc1Cl	-1.4	19	73*[fluorescence artefact?]	-13	-0.04	-15
O=C(NCc1ccccc1Cl)c1cc([N+](=O)[O-])ccc1Cl	-0.2	11	-2	-3	-1.1	1
CCOC(=O)C1(CC)NC(c2ccc(OC)cc2OC)C2C(=O)N(C)C(=O)C21 (centres undefined)	-0.67	-12	-5	-5	0.05	6
c1ccc2c(c1)oc1c(Nc3ccc(CN4CCOCC4)cc3)ncnc12	-1	-19	79*	-6	0.16	-13
CC1(C)Cc2c(sc3c2C2=NCCN2C=N3)CO1	0.65	nt	nt	-6	7*	nt
S=C1NCCc2ccccc2C1c1ccccc1Cl (centres undefined)	-0.12	62*	-8	7	0.044	-21
O=C1CN(C(=O)c2cc3ccccc3oc2=O)C(c2ccccc2)c2cc(F)ccc2N1 (centres undefined)	0.73	3	10	-8	0.26	-20
CC[n+]1c(C=C2C=C(C)OC(C)=C2)sc2ccccc21	-2.4	69*	-16	-3	-0.092	-16
Cc1ccc(C(=O)Nc2cc(Cl)ccc2N2CCCCC2)s1	-0.43	68*	-1	-3	0.4	-7
O=C(N/N=C/c1ccc(O)cc1)/C(=C/c1ccccc1)CCO	nt	-5	6	-3	-0.34	0
O=C(O)CCCN=CC1=C(O)CNC1=O	0.61	-18	-5	-6	0.077	-2
C=CCN(Cc1cn(C)nc1-c1cccc(Cl)c1)C1CCS(=O)(=O)C1 (centres undefined)	0.027	7	96*	-7	-1.2	-1
CC(C)N1C(=O)/C(=C\c2nc3ccccc3c(=O)n2-c2ccccc2)c2ccccc21	-0.087	84*	21	-11	-0.81	0
c1cn(-c2ccc(-c3ccnc4ncnn34)cc2)cn1	0.36	1	30	-8	0.58	-3
CCOC(=O)c1cnc2ccc(OC)cc2c1Nc1ccc2c(c1)OCCO2	nt	77*	12	-8	-1.9	-17
Cc1ccc(S(=O)(=O)N2CCN(Cc3ccccc3)CC2)c(C)c1N(C)S(=O)(=O)c1ccccc1	nt	10	-8	-11	-2.3	-5
COc1ccc2c(c1)C=C(C(=O)NCc1ccc(Cl)cc1)CO2	nt	68*	-7	-4	nt	-5
COc1ccc(Cc2n[nH]c(=S)o2)cc1	-0.4	-15	-14	3	-2	-9
CC(C)OC(=O)c1c2nc3ccccc3nc2n2c1[nH]c(=O)c1ccccc12	0.28	-10	9	-5	125*	-36
CN(C)CCCNC(=O)c1cc(S(=O)(=O)N2CCOCC2)ccc1F	0.46	13	-16	-6	-0.1	-11
CCCCn1c(CNC(=O)CCC)nc2ccccc21	nt	8	-3	-1	-0.0083	-13
SMILES	ROMK mod	WT yeast gro inh	14-3-3 Bad PPI	RBBP9 inh	Cl transport mod	NCF1 inh
N/C(CSc1ccc(Cl)cc1)=N\NC(=O)c1ccncc1	0.48	-4	5	-6	-1	-8
Cc1cc(-c2ccccc2)nc2oc(C(=O)NN)c(N)c12	nt	nt	0	11	-0.63	47*
NC(=O)C1CCN(CC(=O)N2N=CCC2c2ccccc2)CC1 (centres undefined)	-0.34	6	4	-7	0.051	-2
O=C(COc1ccccc1)NC(=S)N1CCc2ccccc21	1.1	47	-9	-4	56*	-6
CC1(C)CC(c2nc(-c3ccc(Br)cc3)cs2)CCS1 (centres undefined)	nt	49	5	-4	-0.15	2
O=C1NCCc2c1[nH]c1c(Cl)ccc(Cl)c21	-2.4	89*	-8	-8	-0.56	-6
CC1CCN(c2nc(-c3cccnc3)nc3scc(-c4ccccc4)c23)CC1	-0.84	60*	-10	-5	0.95	-63
COc1ccc(S(=O)(=O)N(c2onc(C)c2Cl)S(=O)(=O)c2ccc(OC)c(OC)c2)cc1OC	nt	-14	78*	-3	-0.011	-7
O=C(CSc1cccc[n+]1[O-])Nc1ccc(N2CCOCC2)cc1	0.19	13	12	-3	i	3
COc1ccc(Cl)cc1NC(=O)C(C)N1CCN(C/C=C/c2ccccc2)CC1 (centres undefined)	nt	22	76*	6	0.0082	4
CN(C)CCCNCC(=O)NN(c1ccccc1)c1ccccc1	nt	nt	8	3	0.38	-14
O=C(CNC(=O)Cc1ccc(Cl)cc1)NCc1ccco1	-0.11	16	15	-3	-1	-3
Cn1c(SCCC#N)nnc1-c1ccc(F)cc1	0.98	-10	-13	7	0.66	7
CCCCN(CCCC)CCNC(=O)Cc1nc2c(c(=O)[nH]c(=O)n2C)n1C	0.033	67*	-1	4	-0.26	-8
C=CCn1c(O)c(N=NC(=O)OC(C)(C)C)c2ccccc21	nt	2	1	-7	17*	3
Cc1ccc(S(=O)(=O)NCc2ccco2)cc1C	-0.62	-5	-1	2	0.019	-12
Cc1cc(C(C)(C)C)ccc1OCCn1ccnc1	-2.5	72*	nt	-3	0.011	13
COC(=O)CSc1ncnc2c1cnn2Cc1ccccc1	nt	-8	6	-10	-0.087	3
COc1cccc(C(=O)NC(=S)Nc2ccc(Cl)cc2C(=O)O)c1	nt	nt	-18	2	-1.2	-13
COc1ccc(CN2CCN(S(=O)(=O)c3ccc(F)cc3)CC2)cc1OC	nt	14	70*	3	0.3	-4
COc1cc(/C=N/N=C(/C(=O)c2ccccc2)c2ccccc2)cc(OC)c1O	0.56	72*	-14	1	-0.56	-30
COc1ccccc1-c1noc(-c2ccccc2C(=O)Nc2ccccc2)n1	0.41	10	8	-8	nt	-20
N#C/C(=C\c1cccnc1)c1nc2ccccc2[nH]1	nt	nt	3	-5	0.74	-29
CCCn1c(C)cc(-c2csc(N)n2)c1C	nt	17	74*	-5	0.63	-12
CC1CCN(Cc2c(C(=O)O)nnn2-c2nonc2N)CC1	0.43	-5	0	-3	-1.6	-1
CCOc1cc(CNCCN2CCOCC2)ccc1OCc1ccccc1Cl	-2	-11	-5	5	0.19	-6
